FN deposit inh: fibronectin deposition inhibition; AH1F fibroblasts, Alexa488-fibronectin deposition fluorescence, overnight; hit rate 0.086% among 350,000; inhibition, % at 12.6 µM;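 active means mean inhibition across replicates of 30% or more, regardless of how many single replicates reach that level; inconclusive means mean under 30% yet at least half of replicates reach 30%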
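Assay system: AH1F fibroblast monolayer, labelled fibronectin deposition. Amount: 10000 cells per well. Also added: labelled fibronectin 24 nM. Compound: single-point pinned compound. Incubation: cell attachment 1 h, compound and FN exposure overnight. Detection: fluorescence after three HBSS washes, excitation 485 nm, emission 525 nm. Read-out: inhibition of fibronectin deposition signal.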
Cneo AK release: causes C. neoformans cell lysis; hit rate 0.2% among 360,000; AID 651654; lysis activity, % at 15 µM; adenylate kinase release luminescence, 4 h; normalised: neutral wells 0, clomiphene wells 100;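 active means mean lysis activity across replicates of at least 80%, whatever share of replicates individually reach that level; inactive means mean lysis activity below 80%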
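Material: C. neoformans cells | Amount: Yeast cell density of 5 × 10^6 cells/mL | Medium: Fresh YPD growth medium | Dosing: Single dose | Times: Static 4 h at 37 °C with compound, 1 h detection | Detection: AK luminescence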
XiGFP reactiv: X-chromosome reactivation activator. XiGFP mouse fibroblasts, % GFP-positive cells imaging, 3 d; cells co-treated with 5-aza-dC sensitizer; scaled so ellipticine positive control = 100%. activation, % at 7.58 µM. hit rate 0.055% among 360,000;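 active means mean normalized replicate activation at least 10% and every replicate at or above 10%; inconclusive means only one of the two criteria met; inactive means mean below 10% and not all replicates reach 10%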
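System: 68-5-11 XiGFP fibroblast line | Buffer or medium: DMEM containing 5-aza-dC | Compound: Single point | Times: Compounds 3 days, fix/stain 15 min at room temperature | Benchmarks: Positive control ellipticine, 6 µM final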
F508del corr: CFTR F508del correction in bronchial cells; CFBE cells, YFP halide quenching; stimulated with forskolin plus potentiator P3; % fluorescence drop versus neutral controls; activity (quench increase), % at 7.58 µM; hit rate 0.36% among 350,000; AID 720511;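 active means mean added fluorescence quench of at least 8% versus neutral control, with both replicates also reaching 8%; inconclusive means only one of the mean or replicate conditions met; inactive means mean below 8% and not both replicates reaching 8%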;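 further: cells transiently co-express mutant CFTR-F508del with the halide-sensitive YFP; corrector assay measuring rescue of mutant channel to the surface after 24 h compound exposure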
PGC1a acetyl inh: PGC1a acetylation modulation, inhibitor mode | U2OS PGC1a acetylation, AlphaScreen anti-acetyl-lysine; with virally co-expressed GCN5 acetyltransferase | inhibition, % at 15.6 µM | hit rate 0.17% among 350,000;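 active means every replicate shows inhibition of at least 40%; inconclusive means mean inhibition at least 40% but some replicate below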
DENV2 CPE: protects cells from dengue virus 2 cytopathic effect; DENV2-infected cells, cytopathic effect rescue, plate reader; CPE inhibition, % at 9.99 µM; hit rate 1.7% among 350,000; AID 651640; in the data active means CPE inhibition above about 20%, passing the limit was not always enough; inconclusive means no clear call, values can overlap the other calls; tested in BHK-21 cells
A number is an active result; - = inactive; ? = inconclusive; . = no result shown. Hits are enriched below; roughly 1.9% of the tested compounds scored in any of these assays.

SMILES | FN deposit inh | Cneo AK release | XiGFP reactiv | F508del corr | PGC1a acetyl inh | DENV2 CPE
CCCCCCCCN1C(=O)[C@H](CC(=O)NCCCCc2ccccc2)C[C@@]2(C(=O)OC)CC(C)(C)CC=C12 | - | . | - | - | . | 35
CC(=O)N(C)C[C@@H]1Oc2cc(C#Cc3ccc(F)cc3)ccc2S(=O)(=O)N([C@@H](C)CO)C[C@@H]1C | . | - | - | - | - | -
O=[N+]([O-])c1ccc(/C=N/N2CCCCC2)cc1 | - | - | - | - | - | 33
CCNC(=O)C[C@H]1CC[C@H]2[C@H](COc3ccc(NC(C)=O)cc3C(=O)N2C)O1 | - | - | - | - | - | -
C[C@@H]1CN([C@@H](C)CO)C(=O)c2cc(NS(C)(=O)=O)ccc2O[C@H]1CN(C)S(=O)(=O)c1cccs1 | - | - | - | - | - | ?
O=C(NC1(Cc2ccccc2)CCN(CCc2cccs2)C1=O)c1ccccc1 (stereo not drawn) | - | - | - | - | - | 72
Cc1cccc(S(=O)(=O)N2C[C@@H](O)COC[C@@H]3O[C@@H](CC(=O)NCc4ccc5c(c4)OCO5)CC[C@H]32)c1 | - | - | - | - | - | -
CCn1c2ccccc2c2nc3ccccc3nc21 | . | - | . | . | - | .
O=C(O)CSc1ccn(Cc2ccccc2)c1 | - | - | - | - | - | 50.7
COc1cccc(-c2ccc3n(c2=O)C[C@@H]2[C@@H](CO)[C@H](C(=O)NCC4CC4)N(C(C)=O)[C@H]32)c1 | . | - | - | . | . | -
CC(C)NC(=O)N(C)C[C@@H]1OCCCC[C@@H](C)Oc2ccc(NC(=O)Nc3ccc(F)cc3)cc2C(=O)N([C@H](C)CO)C[C@H]1C | . | - | - | - | - | -
O=C1C=CC(=O)N1CCCCCCN1C(=O)C=CC1=O | 48 | . | - | . | . | .
CCCN1C[C@@H](C)[C@@H](OC)CN(C)C(=O)c2cc(NC(=O)c3ccccc3F)ccc2OC[C@H]1C | - | - | - | - | - | -
C#CCNC(=O)C1=C[C@H](c2ccc3c(c2)OCO3)C[C@H](OCCCCO)O1 | - | . | - | - | . | 26.2
Cc1ccccc1OCCCCN1CCCCC1 | - | - | - | - | - | 33.9
C[C@@H]1CN([C@H](C)CO)C(=O)c2cc(NC(=O)c3ccccc3)ccc2O[C@@H](C)CCCCO[C@@H]1CN(C)Cc1ccc(C(=O)O)cc1 | - | - | - | - | - | 114.6
O=C(NCc1ccccn1)C1CCN(S(=O)(=O)c2ccccc2F)CC1 | - | - | - | - | - | -
CC(=O)N1[C@@H]2c3ccc(-c4ccccc4)c(=O)n3C[C@H]1[C@H](CO)[C@H]2C(=O)Nc1ccccc1 | . | 87 | - | . | . | 48
COc1cccc2c1C(=O)C=C(C)C2=O | - | - | - | 15.7 | . | -
CNC(=O)C[C@@H]1CC[C@H]2[C@@H](COc3ccc(NC(=O)Nc4c(C)noc4C)cc3C(=O)N2C)O1 | - | - | - | - | - | -
COc1ccc2c3c([nH]c2c1)[C@@H](CO)N(C(=O)c1ccccn1)CC31CCN(C(=O)C2CCCC2)CC1 | - | . | - | - | . | 23.5
CC(C)C[C@@H]1NC(=O)[C@H](Cc2ccccc2)N(C)C(=O)[C@H](C)NC(=O)c2ccccc2NC(=O)[C@H](Cc2ccc(O)cc2)N(C)C1=O | . | - | . | - | - | -
C[C@@H]1CCCCO[C@@H](CN(C)C(=O)Nc2ccc(C(F)(F)F)cc2)[C@H](C)CN([C@@H](C)CO)C(=O)c2cc(NC(=O)c3ccncc3)ccc2O1 | - | - | - | - | - | 75.9
Clc1cccc(Cl)c1CSc1nnc(-c2ccncc2)s1 | - | . | - | - | - | 70.1
CNC[C@@H]1OCCCC[C@H](C)Oc2ccc(NC(=O)Nc3ccc4c(c3)OCO4)cc2C(=O)N([C@@H](C)CO)C[C@@H]1C | . | . | - | - | - | .

Screening data: PubChem BioAssay, Broad Institute
